Rows were chosen to be rich in hits. Some 4.1% of all compounds tested hit in one or more screens of this group.
KCC2 mod – KCC2 cotransporter modulators, thallium flux, primary screen, cell-based, HEK293 KCC2, FluoZin-2 fluorescence, MLSMR; KCC2 cells, thallium flux FluoZin-2 fluorescence; B-score of Tl+ flux slope (higher = more flux/activation; lower = inhibition) at 10 µM; 190,000 tested, 2.2% active; AID 1456, 2008;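 active means thallium flux slope and its plate-corrected score both differing from the plate sample mean at a set confidence after two filtering rounds, in either direction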;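 further: slope of fluorescence scaled to starting intensity during 10 to 20 s after thallium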
Target sequence (Q9H2X9 whole entry, looked up): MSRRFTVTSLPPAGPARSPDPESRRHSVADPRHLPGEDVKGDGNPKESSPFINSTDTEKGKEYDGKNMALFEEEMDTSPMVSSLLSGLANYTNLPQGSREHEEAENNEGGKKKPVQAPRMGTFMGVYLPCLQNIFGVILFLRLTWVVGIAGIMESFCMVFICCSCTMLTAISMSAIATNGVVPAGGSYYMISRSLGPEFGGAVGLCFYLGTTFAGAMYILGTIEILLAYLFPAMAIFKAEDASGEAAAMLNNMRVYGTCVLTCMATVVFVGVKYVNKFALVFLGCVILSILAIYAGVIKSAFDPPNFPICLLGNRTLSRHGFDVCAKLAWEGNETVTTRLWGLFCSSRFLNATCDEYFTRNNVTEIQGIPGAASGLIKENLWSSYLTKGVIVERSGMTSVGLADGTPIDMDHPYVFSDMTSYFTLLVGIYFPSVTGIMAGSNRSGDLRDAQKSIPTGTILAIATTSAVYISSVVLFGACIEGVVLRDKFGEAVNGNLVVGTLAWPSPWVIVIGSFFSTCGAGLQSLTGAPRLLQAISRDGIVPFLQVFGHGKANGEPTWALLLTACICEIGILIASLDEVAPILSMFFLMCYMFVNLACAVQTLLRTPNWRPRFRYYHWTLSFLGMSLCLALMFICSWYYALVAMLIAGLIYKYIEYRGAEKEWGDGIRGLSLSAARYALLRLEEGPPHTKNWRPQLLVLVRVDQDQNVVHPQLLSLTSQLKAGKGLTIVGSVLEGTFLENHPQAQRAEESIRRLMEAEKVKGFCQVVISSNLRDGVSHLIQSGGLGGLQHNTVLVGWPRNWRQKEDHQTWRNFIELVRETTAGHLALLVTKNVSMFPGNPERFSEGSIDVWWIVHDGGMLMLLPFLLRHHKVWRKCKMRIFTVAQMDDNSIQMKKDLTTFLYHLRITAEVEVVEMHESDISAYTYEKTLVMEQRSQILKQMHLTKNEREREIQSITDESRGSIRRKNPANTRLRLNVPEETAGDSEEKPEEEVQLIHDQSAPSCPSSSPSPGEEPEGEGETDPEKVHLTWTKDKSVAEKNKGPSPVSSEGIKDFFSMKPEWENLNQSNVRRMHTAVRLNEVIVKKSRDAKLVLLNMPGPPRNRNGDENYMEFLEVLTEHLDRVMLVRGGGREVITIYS
hERG protect – hERG rescue from dofetilide block, primary screen, cell-based, CHO-hERG, FluxOR thallium flux, dofetilide IC70 | Voltage-gated inwardly rectifying potassium channel KCNH2 (Homo sapiens), Q12809 | dofetilide IC70 present | activation (rescue from dofetilide block), less the hit threshold, % at 10 µM | 310,000 tested, 0.51% active;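 active means activation above the mean of controls blocked by dofetilide plus 5 SD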;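 further: thallium influx through hERG after potassium depolarization seen as dye fluorescence rise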
KCNQ1 inh – inhibitors of human KCNQ1 channel, primary screen, cell-based, thallium flux, high-throughput; B-score at 10 µM; CHO-K1 KCNQ1, FluxOR thallium flux fluorescence; stronger effect = higher value; 310,000 tested, 1.3% active; Potassium voltage-gated channel subfamily KQT member 1 (Homo sapiens), P51787;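 active means compounds whose thallium flux B-score, printed positive for inhibition, exceeds three library SD while starting fluorescence stays within three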;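 further: channel opened by potassium depolarization with thallium stimulus after 20 min compound exposure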
KCNK9 inh – KCNK9 potassium channel inhibitors, primary screen, HEK293 cells, thallium flux | Potassium channel subfamily K member 9 (Homo sapiens), Q9NPC2 | FluxOR thallium flux fluorescence; stronger effect = lower value | B-score at 10 µM | 310,000 tested, 1.2% active | AID 488922, 2010;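 active means ratio B-score over 3 SD below the library mean, with starting fluorescence within 5 SD of its mean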;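 further: negative B-score means less thallium flux so channel inhibition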
KCNK3 inh – human KCNK3 channel inhibitors, primary screen, CHO cells, FluxOR thallium flux, B-score; Potassium channel subfamily K member 3 (Homo sapiens), O14649; FluxOR fluorescence; stronger effect = lower value; B-score at 10 µM; 340,000 tested, 0.84% active; AID 602410, 2012;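 active means B-score under library mean minus 4 SD, starting fluorescence ratio at most library mean plus 5 SD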;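 further: more negative B-score means stronger inhibition of thallium flux through KCNK3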
KCNQ1 act – potentiators or activators of KCNQ1 channel, primary screen, cell-based, thallium flux, high-throughput; Potassium voltage-gated channel subfamily KQT member 1 (Homo sapiens), P51787; CHO-K1 KCNQ1, thallium flux FluxOR fluorescence; stronger effect = higher value; B-score at 10 µM; 310,000 tested, 0.35% active; AID 2648, 2010;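 active means fluorescence ratio B-score, a plate-corrected score, at least three library SD, with initial intensity B-score within 5 SD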
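assay system = CHO-K1 cells stably expressing KCNQ1 | medium = assay buffer, equal DMSO in all wells | timing = 37 °C overnight plating, 90-min dark dye load, 20-min compound pretreatment | measured by = kinetic FluxOR thallium fluorescence, 10-s 1-Hz baseline, 110-s post-stimulus read | measure = fluorescence change relative to baseline, converted to B score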
KCNK3 confirm – retest of human KCNK3 channel inhibitors, confirmation, CHO cells, FluxOR thallium flux, triplicate; FluxOR fluorescence; 0% buffer, 100% carvedilol maximal block; 2,400 tested, 99% active; shares compounds with KCNK3 inh; ratio percent of control, % at 10 µM;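 active means ratio percent of control, averaged over triplicates, above buffer control mean plus 5 SD, cut at about 64% in these data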;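 further: ratio is the fluorescence rise from min to max over baseline after thallium stimulus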
KCNK3 uninduced – thallium flux inhibition in non-induced cells, primary screen, counter-screen for KCNK3 inhibitor project, cell-based, non-induced KCNK3 line, FluxOR thallium, triplicate; shares compounds with KCNK3 inh; non-induced KCNK3 parental cells; stronger effect = lower value; thallium flux ratio (lower = more inhibition) at 10 µM; 2,400 tested, 40% active;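 active means thallium flux ratio, averaged over three wells, more than 5 SD below the buffer control mean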;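 further: host cells are CHO cells without KCNK3 induction; ratio is peak minus trough fluorescence over baseline then normalized to buffer controls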
* marks the source's active call; other numbers are inactive results; i = inactive; x = no result given.

SMILES	KCC2 mod	hERG protect	KCNQ1 inh	KCNK9 inh	KCNK3 inh	KCNQ1 act	KCNK3 confirm	KCNK3 uninduced
OC1(c2ccc(OC(F)F)cc2)CSC(=Nc2cccnc2)N1Cc1ccco1 (stereo not drawn)	-0.649	-33.5	i	i	-11.4*	i	96.7*	i
COc1cccc(CN(C)C(=O)c2ccccc2Sc2ccccc2C#N)c1OC	x	-13.6	i	i	-8.74*	i	98.3*	i
Cc1occc1C(=O)Nc1cc(C(C)(C)C)on1	1.12	-2.0	i	i	i	i	x	x
COc1ccc(S(=O)(=O)N2CCN(Cc3ccc(OC)c(OC)c3)CC2)cc1	x	-4.0	i	i	i	i	x	x
C(=N\N(c1ccccc1)c1ccccc1)/c1ccccn1	x	-7.2	i	i	-9.88*	i	132.7*	0.124*
COc1ccc(OCC(O)CN2CCC(CN3C(=O)c4cccc5cccc(c45)C3=O)CC2)cc1 (stereo not drawn)	x	-8.2	i	i	i	i	x	x
Cc1cc(Br)ccc1NS(=O)(=O)c1c(C)[nH]c(=O)[nH]c1=O	x	1.1	i	i	i	i	x	x
CC1(C)Cc2cccc(C(=O)NC3CCN(Cc4ccccc4)CC3)c2O1	x	-10.5	i	i	-8.84*	i	114.0*	i
Cc1noc(C)c1COc1ccccc1C(=O)NCc1ccccc1Cl	x	-11.8	i	i	-8.82*	i	104.7*	i
CCC(C)(C)n1nnnc1C(c1cc(OC)ccc1OC)N1CCN(Cc2ccccc2)CC1 (stereo not drawn)	-1.06	-3.6	i	-7.59*	-10.8*	i	107.0*	i
CC(C)c1nnc(NC(=O)CCS(=O)(=O)c2ccccc2)s1	x	-6.2	i	i	i	i	x	x
COc1ccc(OC)c(Nc2nc(-c3cccs3)cs2)c1	2.93	0.7	i	i	-9.1*	i	89.7*	i
CCOC(=O)c1sc2nc(C)nc(N3CCCCC3C)c2c1C (stereo not drawn)	0.0179	-10.7	i	i	-8.78*	i	90.3*	0.148*
CCOc1ccccc1OCCCC(=O)N1CCN(S(=O)(=O)c2cc(F)ccc2F)CC1	x	x	x	x	i	x	x	x
O=[N+]([O-])c1cccc(C2NCC(c3ccccc3Cl)c3c2[nH]c2ccccc32)c1 (stereo not drawn)	x	-14.5	7*	-8.07*	-9.55*	i	124.7*	0.143*
COC(=O)c1ccc2c(c1)C(C)(C)C(/C=C/c1ccc(OC)c(OC)c1OC)=[N+]2C	-1.29	-27.6	7*	i	-12.2*	i	117.3*	0.09*
Cc1ccc(NC(=O)CN2C(=O)NC(C)(c3ccccc3)C2=O)c(C)c1 (stereo not drawn)	x	-1.3	i	i	-10.6*	i	85.3*	i
COc1cccc(CN2CCSCC2)c1OC	x	3.8	i	i	i	i	x	x
O=S(=O)(c1cccs1)N1CCN(c2ccc(F)cc2)CC1	x	-6.7	i	i	i	i	x	x
CCOC(=O)c1ccc(NC(=O)CSc2nnc(CCc3ccc(C)o3)n2-c2ccccc2)cc1	-1.2	-9.5	i	i	-16.8*	i	90.3*	i
O=C(Nc1ccccc1N1CCOCC1)c1cccs1	x	-5.9	i	i	i	i	x	x
O=C(CCl)N1CCN(S(=O)(=O)c2ccc3ccccc3c2)CC1	x	-7.4	i	i	i	i	x	x
CCCn1nnnc1NCc1cc(Br)ccc1OC	0.00976	-4.2	i	i	i	i	x	x
C=CCOC(=O)C1=C(C)NC(C)=C(C(=O)OCC=C)C1c1ccc(C)o1	0.124	-3.2	i	i	-10*	i	104.0*	i
CCCOC(=O)/C(=C\C=C\c1ccco1)NC(=O)c1ccccc1	-3.2	-17.6	i	i	-10.4*	i	107.3*	0.146*
SMILES	KCC2 mod	hERG protect	KCNQ1 inh	KCNK9 inh	KCNK3 inh	KCNQ1 act	KCNK3 confirm	KCNK3 uninduced
Cc1c(O)ccc(C(=O)CN2CCN(c3ccccc3)CC2)c1O	x	-3.2	i	i	i	i	x	x
CC(SCc1cn2cc(Cl)ccc2n1)C(=O)O (stereo not drawn)	1.18	-4.0	i	i	i	i	x	x
CCCSc1nc(N2CCOCC2)c2c(c1C#N)CC(C)(C)SC2	0.0331	-10.4	i	i	-9.49*	i	127.7*	0.123*
COc1ccc(C)cc1NC(=O)C(OC(=O)c1cnccn1)c1ccccc1 (stereo not drawn)	x	-16.3	i	i	i	i	x	x
Oc1ccccc1/C=N/Nc1cccc2cccnc12	-0.014	-8.7	i	i	-11*	i	98.3*	i
COc1cccc(C(=O)CC(=O)C(=O)Nc2cc(OC)ccc2OC)c1	x	-4.8	i	i	i	i	x	x
Fc1ccc(CNc2nc(-c3ccco3)cc(C(F)(F)F)n2)cc1	x	-33.2	i	i	-9.01*	i	136.0*	0.135*
Oc1c(Br)cc(Br)cc1CNc1ccc(F)cc1	x	-4.9	i	i	i	i	x	x
Cc1cc(C)c2nc(SCC#N)cc(C)c2c1	1.09	-2.8	i	i	i	i	x	x
COC(=O)c1c(S(=O)(=O)NCc2ccccc2)sc(C(=O)O)c1C	x	-10.0	i	i	-10.8*	i	120.7*	0.158*

Screening data as filed in PubChem BioAssay.
